Test results published in ChEMBL document CHEMBL5724801, “EUbOPEN Chemogenomics Library - Multiplex” (2024).
Where “and” joins values, the source holds several entries; their conditions need not be identical. Identical values can stand only once.

How the values were obtained:
HEK-293T = test: Multiplex assay against HEK293T; format: toxicity, cell-based; conditions: human
Summary of the method: (§1)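 Live cells were stained at seeding with Hoechst33342, BioTracker Green Microtubule Cytoskeleton Dye, MitoTracker Red and Annexin V Alexa Fluor 680. Following compound addition, they were imaged on a CQ1 microscope at 37°C and 5% CO2 and gated by CellPathfinder machine learning into Hoechst high-intensity objects or normal cells, with normal cells split into healthy, pyknosed or fragmented nuclei and pyknosed cells into mitotic or apoptotic. Tubulin, mitochondrial-mass and membrane-permeability phenotypes are per cents of healthy-nucleus cells.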

U2OS = test: Multiplex assay against U2OS; format: toxicity, cell-based; conditions: human; summary of the method: as §1
[1] = 24 h, 1 µM, compound concentration 1 uM
[2] = 24 h, 10 µM, compound concentration 10 uM
[3] = 48 h, 1 µM, compound concentration 1 uM
[4] = 48 h, 10 µM, compound concentration 10 uM
[5] = 12 h, 1 µM, compound concentration 1 uM
[6] = 12 h, 10 µM, compound concentration 10 uM

For `CC(C)CC(=O)Nc1cncc(-c2ccc3[nH]nc(-c4nc5c(-c6cccc(F)c6)cncc5[nH]4)c3c2)c1` [LORECIVIVINT], which “Total Cell Count” value (HEK-293T; [1]) is on record?
Its value is 157 and 107.

And the “Population Apoptotic (%)” value (HEK-293T; [2])?
The value was 59.46% and 44.57%.

And the “Population Fragmented Nuclei (%)” value (HEK-293T; [2])?
The value was 4.4% and 5.7%.

And the “Population Healthy Nuclei (%)” value (HEK-293T; [2])?
Its value is 25.79% and 17.54%.

And the “Population Hoechst High Intensity Objects (%)” value (HEK-293T; [2])?
Its value is 0.93% and 0%.

What about the “Population Membrane Permeable-Phenotype (%)” value (HEK-293T; [2]) of the same molecule?
The value was 3.66% and 10%.

And the “Population Mitotic Cells (%)” value (HEK-293T; [2])?
Its value is 40.54% and 55.43%.

What about the “Population Normal (%)” value (HEK-293T; [2]) of the same molecule?
The value was 99.07% and 100%.

What about the “Population Pyknosed Nuclei (%)” value (HEK-293T; [2]) of the same molecule?
The value was 69.81% and 76.75%.

What about the “Population Tubulin-Different-Phenotype (%)” value (HEK-293T; [2]) of the same molecule?
Its value is 34.15% and 12.5%.

What about the “Total Cell Count” value (HEK-293T; [2]) of the same molecule?
The value was 321 and 228.

And the “Population Apoptotic (%)” value (HEK-293T; [3])?
Its value is 79.78% and 84.11%.

And the “Population Fragmented Nuclei (%)” value (HEK-293T; [3])?
The value was 10.98% and 4.07%.

What about the “Population Hoechst High Intensity Objects (%)” value (HEK-293T; [3]) of the same molecule?
The value was 1.2% and 0%.

What about the “Population Mitochondria Different-Phenotype (%)” value (HEK-293T; [3]) of the same molecule?
Its value is 82.46% and 45.45%.

And the “Population Mitotic Cells (%)” value (HEK-293T; [3])?
Its value is 20.22% and 15.89%.

What about the “Population Normal (%)” value (HEK-293T; [3]) of the same molecule?
The value was 98.8% and 100%.

And the “Population Pyknosed Nuclei (%)” value (HEK-293T; [3])?
The value was 54.27% and 86.99%.

And the “Population Tubulin-Different-Phenotype (%)” value (HEK-293T; [3])?
Its value is 73.68% and 63.64%.

What about the “Total Cell Count” value (HEK-293T; [3]) of the same molecule?
The value was 166 and 123.

And the “Population Apoptotic (%)” value (HEK-293T; [4])?
Its value is 54.1% and 55.85%.

What about the “Population Fragmented Nuclei (%)” value (HEK-293T; [4]) of the same molecule?
Its value is 3.22% and 5.44%.

And the “Population Healthy Nuclei (%)” value (HEK-293T; [4])?
The value was 24.93% and 15.9%.

And the “Population Hoechst High Intensity Objects (%)” value (HEK-293T; [4])?
The value was 0.27% and 0.42%.

And the “Population Membrane Permeable-Phenotype (%)” value (HEK-293T; [4])?
Its value is 2.15% and 5.26%.

What about the “Population Mitochondria Different-Phenotype (%)” value (HEK-293T; [4]) of the same molecule?
Its value is 30.11% and 18.42%.

What about the “Population Mitotic Cells (%)” value (HEK-293T; [4]) of the same molecule?
The value was 45.9% and 44.15%.

And the “Population Normal (%)” value (HEK-293T; [4])?
The value was 99.73% and 99.58%.

And the “Population Pyknosed Nuclei (%)” value (HEK-293T; [4])?
Its value is 71.85% and 78.66%.

And the “Population Tubulin-Different-Phenotype (%)” value (HEK-293T; [4])?
Its value is 15.05% and 18.42%.

And the “Total Cell Count” value (HEK-293T; [4])?
Its value is 374 and 240.

And the “Population Apoptotic (%)” value (U2OS; [5])?
The value was 45.16% and 22.22%.

What about the “Population Fragmented Nuclei (%)” value (U2OS; [5]) of the same molecule?
Its value is 2.6% and 2.94%.

What about the “Population Healthy Nuclei (%)” value (U2OS; [5]) of the same molecule?
Its value is 88.44% and 83.82%.

What about the “Population Hoechst High Intensity Objects (%)” value (U2OS; [5]) of the same molecule?
Its value is 0%.

And the “Population Membrane Permeable-Phenotype (%)” value (U2OS; [5])?
The value was 5.23% and 5.26%.

What about the “Population Mitotic Cells (%)” value (U2OS; [5]) of the same molecule?
The value was 54.84% and 77.78%.

What about the “Population Normal (%)” value (U2OS; [5]) of the same molecule?
The value was 100%.

What about the “Population Pyknosed Nuclei (%)” value (U2OS; [5]) of the same molecule?
The value was 8.96% and 13.24%.

What about the “Population Tubulin-Different-Phenotype (%)” value (U2OS; [5]) of the same molecule?
The value was 7.84% and 9.65%.

What about the “Total Cell Count” value (U2OS; [5]) of the same molecule?
The value was 346 and 136.

And the “Population Apoptotic (%)” value (U2OS; [6])?
Its value is 60.48% and 43.06%.

What about the “Population Fragmented Nuclei (%)” value (U2OS; [6]) of the same molecule?
Its value is 3.46% and 6.63%.

And the “Population Healthy Nuclei (%)” value (U2OS; [6])?
Its value is 55.31% and 53.59%.

What about the “Population Hoechst High Intensity Objects (%)” value (U2OS; [6]) of the same molecule?
Its value is 0%.

What about the “Population Membrane Permeable-Phenotype (%)” value (U2OS; [6]) of the same molecule?
The value was 4.46% and 6.19%.

What about the “Population Mitochondria Different-Phenotype (%)” value (U2OS; [6]) of the same molecule?
The value was 0% and 2.06%.

And the “Population Mitotic Cells (%)” value (U2OS; [6])?
The value was 39.52% and 56.94%.

And the “Population Normal (%)” value (U2OS; [6])?
Its value is 100%.

What about the “Population Pyknosed Nuclei (%)” value (U2OS; [6]) of the same molecule?
Its value is 41.23% and 39.78%.

What about the “Population Tubulin-Different-Phenotype (%)” value (U2OS; [6]) of the same molecule?
Its value is 8.04% and 1.03%.

What about the “Total Cell Count” value (U2OS; [6]) of the same molecule?
Its value is 405 and 181.

And the “Population Apoptotic (%)” value (U2OS; [1])?
Its value is 65.71% and 37.04%.

What about the “Population Fragmented Nuclei (%)” value (U2OS; [1]) of the same molecule?
The value was 3.06% and 4.14%.

What about the “Population Healthy Nuclei (%)” value (U2OS; [1]) of the same molecule?
Its value is 87.22% and 77.24%.

What about the “Population Hoechst High Intensity Objects (%)” value (U2OS; [1]) of the same molecule?
Its value is 0.28% and 0%.

And the “Population Membrane Permeable-Phenotype (%)” value (U2OS; [1])?
The value was 2.87% and 3.57%.

And the “Population Mitotic Cells (%)” value (U2OS; [1])?
The value was 34.29% and 62.96%.

What about the “Population Normal (%)” value (U2OS; [1]) of the same molecule?
The value was 99.72% and 100%.

What about the “Population Pyknosed Nuclei (%)” value (U2OS; [1]) of the same molecule?
The value was 9.72% and 18.62%.

What about the “Population Tubulin-Different-Phenotype (%)” value (U2OS; [1]) of the same molecule?
The value was 5.73% and 4.46%.

And the “Total Cell Count” value (U2OS; [1])?
The value was 361 and 145.

And the “Population Apoptotic (%)” value (U2OS; [2])?
Its value is 54.77% and 33.33%.

And the “Population Fragmented Nuclei (%)” value (U2OS; [2])?
The value was 3.76% and 6.3%.

What about the “Population Healthy Nuclei (%)” value (U2OS; [2]) of the same molecule?
The value was 39.53% and 38.24%.

What about the “Population Hoechst High Intensity Objects (%)” value (U2OS; [2]) of the same molecule?
Its value is 0%.

What about the “Population Membrane Permeable-Phenotype (%)” value (U2OS; [2]) of the same molecule?
The value was 4.17% and 5.49%.

And the “Population Mitochondria Different-Phenotype (%)” value (U2OS; [2])?
Its value is 0.6% and 2.2%.

What about the “Population Mitotic Cells (%)” value (U2OS; [2]) of the same molecule?
The value was 45.23% and 66.67%.

What about the “Population Normal (%)” value (U2OS; [2]) of the same molecule?
The value was 100%.

What about the “Population Pyknosed Nuclei (%)” value (U2OS; [2]) of the same molecule?
The value was 56.71% and 55.46%.

What about the “Population Tubulin-Different-Phenotype (%)” value (U2OS; [2]) of the same molecule?
Its value is 10.12% and 3.3%.

What about the “Total Cell Count” value (U2OS; [2]) of the same molecule?
Its value is 425 and 238.

And the “Population Apoptotic (%)” value (U2OS; [3])?
Its value is 60.87% and 57%.

And the “Population Fragmented Nuclei (%)” value (U2OS; [3])?
The value was 5.63% and 2.11%.

And the “Population Healthy Nuclei (%)” value (U2OS; [3])?
The value was 42.54% and 27.46%.

And the “Population Hoechst High Intensity Objects (%)” value (U2OS; [3])?
Its value is 0%.

What about the “Population Membrane Permeable-Phenotype (%)” value (U2OS; [3]) of the same molecule?
Its value is 3.31% and 7.69%.

And the “Population Mitochondria Different-Phenotype (%)” value (U2OS; [3])?
Its value is 0% and 12.82%.

What about the “Population Mitotic Cells (%)” value (U2OS; [3]) of the same molecule?
The value was 39.13% and 43%.

And the “Population Normal (%)” value (U2OS; [3])?
Its value is 100%.

And the “Population Pyknosed Nuclei (%)” value (U2OS; [3])?
The value was 51.83% and 70.42%.

What about the “Population Tubulin-Different-Phenotype (%)” value (U2OS; [3]) of the same molecule?
The value was 7.95% and 10.26%.

And the “Total Cell Count” value (U2OS; [3])?
The value was 355 and 142.

What about the “Population Apoptotic (%)” value (U2OS; [4]) of the same molecule?
Its value is 66.91% and 37.27%.

What about the “Population Fragmented Nuclei (%)” value (U2OS; [4]) of the same molecule?
The value was 5.11% and 2.77%.

And the “Population Healthy Nuclei (%)” value (U2OS; [4])?
The value was 33.11% and 33.6%.

What about the “Population Hoechst High Intensity Objects (%)” value (U2OS; [4]) of the same molecule?
The value was 0%.

And the “Population Membrane Permeable-Phenotype (%)” value (U2OS; [4])?
The value was 5.37% and 9.41%.

And the “Population Mitochondria Different-Phenotype (%)” value (U2OS; [4])?
The value was 1.34% and 1.18%.

And the “Population Mitotic Cells (%)” value (U2OS; [4])?
The value was 33.09% and 62.73%.

What about the “Population Normal (%)” value (U2OS; [4]) of the same molecule?
The value was 100%.

And the “Population Pyknosed Nuclei (%)” value (U2OS; [4])?
The value was 61.78% and 63.64%.

And the “Total Cell Count” value (U2OS; [4])?
The value was 450 and 253.
